Data on 15 compounds can be found in ChEMBL document CHEMBL1144497 (Bioorg Med Chem, 2007).

In brackets after ≈: the same amount, converted by molar mass.

Series [1] deals with Mus musculus. Nature of the series: AUC in Swiss Webster mouse at 5 mg/kg, po. Format: ADME, organism-based, Plasma. Also on record: dose 5 mg/kg, route oral. The conditions noted are these: in vivo. A digest of the protocol: (§1)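 Male Swiss Webster mice, 7 weeks old, dosed by oral gavage at 5 mg/kg in olive oil. AUDA was measured in blood by LC-MS/MS. Cmax, AUC to terminal time and T1/2 were calculated from AUDA blood concentrations.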

In a further series the target is T1, Liver carboxylesterase 1 (Homo sapiens, UniProt P23141).
T1 sequence (P23141 whole entry): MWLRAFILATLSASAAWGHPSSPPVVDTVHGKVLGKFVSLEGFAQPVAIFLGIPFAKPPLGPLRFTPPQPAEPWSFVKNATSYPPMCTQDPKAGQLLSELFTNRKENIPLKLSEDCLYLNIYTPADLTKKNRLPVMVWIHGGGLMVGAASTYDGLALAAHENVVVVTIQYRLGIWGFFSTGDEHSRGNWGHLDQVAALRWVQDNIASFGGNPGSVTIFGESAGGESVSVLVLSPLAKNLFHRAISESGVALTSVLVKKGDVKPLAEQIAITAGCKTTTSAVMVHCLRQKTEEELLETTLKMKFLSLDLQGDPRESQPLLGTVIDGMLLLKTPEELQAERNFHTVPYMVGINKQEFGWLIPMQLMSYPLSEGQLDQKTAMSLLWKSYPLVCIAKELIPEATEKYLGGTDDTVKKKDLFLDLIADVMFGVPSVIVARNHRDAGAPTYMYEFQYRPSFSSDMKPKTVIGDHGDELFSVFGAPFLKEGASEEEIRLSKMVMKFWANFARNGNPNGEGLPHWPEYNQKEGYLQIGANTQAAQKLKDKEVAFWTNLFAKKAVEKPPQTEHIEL
Put plainly: Activity of human recombinant carboxylesterase 1 assessed as AUDA hydrolysis. Details: scale not given: the % may be the effect or the level left.

Series [2] relates to Mus musculus. Put plainly: Half life in Swiss Webster mouse at 5 mg/kg, po. Format: ADME, organism-based. Details: dose 5 mg/kg, route oral. The conditions noted are these: in vivo.
Series [3] is described as follows: Solubility in sodium phosphate buffer at pH 7.4. Format: physicochemical.
Series [4] in a line: Solubility in oil. Format: physicochemical.
Another series concerns the target T2, Cocaine esterase (Homo sapiens, UniProt O00748).
T2 sequence (O00748 whole entry): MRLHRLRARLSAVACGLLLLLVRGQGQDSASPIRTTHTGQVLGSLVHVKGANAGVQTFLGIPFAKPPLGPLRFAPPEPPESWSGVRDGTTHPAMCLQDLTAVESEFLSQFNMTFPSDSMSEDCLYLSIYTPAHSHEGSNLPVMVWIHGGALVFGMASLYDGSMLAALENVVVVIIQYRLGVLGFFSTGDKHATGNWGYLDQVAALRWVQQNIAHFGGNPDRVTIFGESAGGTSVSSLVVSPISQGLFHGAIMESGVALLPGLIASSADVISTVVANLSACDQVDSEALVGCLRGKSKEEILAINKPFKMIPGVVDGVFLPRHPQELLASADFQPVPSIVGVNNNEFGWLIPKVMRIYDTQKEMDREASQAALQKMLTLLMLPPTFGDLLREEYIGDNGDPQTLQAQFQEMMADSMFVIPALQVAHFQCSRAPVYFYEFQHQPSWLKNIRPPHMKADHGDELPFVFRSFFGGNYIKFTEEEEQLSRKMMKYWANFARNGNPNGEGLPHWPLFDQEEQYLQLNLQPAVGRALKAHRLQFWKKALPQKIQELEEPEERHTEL
Nature of the series: Activity of human recombinant carboxylesterase 2 assessed as AUDA hydrolysis. Details: concentration or dose not given beside the values. A digest of the protocol: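 Ester (100 μM) was incubated with purified baculovirus-expressed human carboxylesterase (hCE-1 or hCE-2, 5 μg; 333 nM) in 0.1 M sodium phosphate pH 7.4 at 37°C. Sampling was at 0, 30 and 60 min, with 60 min reported. Percent free acid (AUDA) formed was measured by LC-MS/MS. Values are averages of three separate measurements.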

For series [5], the system named is Mus musculus. Nature of the series: Cmax in Swiss Webster mouse at 5 mg/kg, po. Also on record: dose 5 mg/kg, route oral. Format: ADME, organism-based. The conditions noted are these: in vivo. The method in brief:
as §1

Series [6] deals with T3, Bifunctional epoxide hydrolase 2 (Homo sapiens, UniProt P34913).
T3 sequence (P34913 whole entry): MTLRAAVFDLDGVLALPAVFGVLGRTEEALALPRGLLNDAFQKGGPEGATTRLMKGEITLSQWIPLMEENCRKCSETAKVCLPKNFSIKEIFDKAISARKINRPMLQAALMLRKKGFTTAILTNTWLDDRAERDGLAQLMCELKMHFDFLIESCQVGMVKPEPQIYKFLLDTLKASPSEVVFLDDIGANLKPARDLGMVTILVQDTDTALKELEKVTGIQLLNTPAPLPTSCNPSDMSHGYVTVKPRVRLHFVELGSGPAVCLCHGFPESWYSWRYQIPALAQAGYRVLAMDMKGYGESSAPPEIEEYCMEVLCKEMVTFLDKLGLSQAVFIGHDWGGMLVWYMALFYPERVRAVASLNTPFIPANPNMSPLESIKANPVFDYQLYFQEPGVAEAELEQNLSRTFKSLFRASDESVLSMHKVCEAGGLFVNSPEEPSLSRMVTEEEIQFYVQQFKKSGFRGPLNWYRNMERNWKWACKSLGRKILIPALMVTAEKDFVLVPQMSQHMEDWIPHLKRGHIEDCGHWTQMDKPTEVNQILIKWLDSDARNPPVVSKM
Put plainly: Inhibition of human soluble epoxide hydrolase by fluorescent based assay.

The target in series [7] is T3, Bifunctional epoxide hydrolase 2. Nature of the series: Inhibition of human soluble epoxide hydrolase by spectrometric based assay.
Series [8] has as its target T4, Bifunctional epoxide hydrolase 2 (Mus musculus, UniProt P34914).
T4 sequence (P34914 whole entry): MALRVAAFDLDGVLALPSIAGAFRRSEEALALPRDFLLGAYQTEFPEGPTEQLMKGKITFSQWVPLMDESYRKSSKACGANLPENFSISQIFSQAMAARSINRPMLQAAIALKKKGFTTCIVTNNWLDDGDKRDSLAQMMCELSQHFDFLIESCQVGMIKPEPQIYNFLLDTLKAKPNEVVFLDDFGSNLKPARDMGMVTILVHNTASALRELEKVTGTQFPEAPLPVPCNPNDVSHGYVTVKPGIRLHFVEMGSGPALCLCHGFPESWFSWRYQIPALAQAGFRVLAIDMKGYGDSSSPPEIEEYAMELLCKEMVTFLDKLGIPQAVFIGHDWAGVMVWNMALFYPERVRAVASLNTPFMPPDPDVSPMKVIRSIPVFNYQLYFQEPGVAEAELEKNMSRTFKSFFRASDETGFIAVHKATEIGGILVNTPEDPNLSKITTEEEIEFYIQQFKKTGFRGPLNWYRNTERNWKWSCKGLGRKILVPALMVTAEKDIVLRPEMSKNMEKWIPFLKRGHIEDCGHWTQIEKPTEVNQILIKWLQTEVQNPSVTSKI
Put plainly: Inhibition of mouse soluble epoxide hydrolase by spectrometric based assay.

For orientation: AUC means the area under the concentration-time curve, a measure of exposure. For orientation: solubility means the concentration that dissolves in the medium under given conditions. As a reminder, the Cmax is the peak of the concentration-time curve. As for `O=C(O)CCCCCCCCCCCNC(=O)NC12CC3CC(CC(C3)C1)C2`, the exposure (AUC) in the series with Mus musculus [1] is 87 ng·h/mL. Also, the Activity on Liver carboxylesterase 1 and at Cocaine esterase was 100% throughout. Besides, the t1/2 with Mus musculus [2] amounted to 2.3 h. Moreover, the solubility in series [3] was found to be 35 µg/mL (≈ 89.2 µM); in series [4] it was 5000 µg/mL (≈ 12700 µM). For the same compound, in the series with Mus musculus [5], the Cmax came out at 26.9 ng/mL.
The compound `CCCCOC(=O)CCCCCCCCCCCNC(=O)NC12CC3CC(CC(C3)C1)C2` registered an exposure (AUC) in the series on Mus musculus [1] of 96 ng·h/mL. The Activity on Liver carboxylesterase 1 was 41%; on Cocaine esterase it was 39%. Besides, the solubility in series [3] was determined as 5 µg/mL (≈ 11.1 µM); in series [4], 25000 µg/mL (≈ 55700 µM). The compound further showed a maximum concentration (Cmax) in the series on Mus musculus [5] of 39.5 ng/mL.
A word on the IC50: it is the point on the concentration scale where inhibition reaches its midpoint. In turn, `CCOC(=O)CCCCCCCCCCCNC(=O)NC12CC3CC(CC(C3)C1)C2` had an IC50 in series [6] of 1.6 nM.
In series [6], `C#CCOC(=O)CCCCCCCCCCCNC(=O)NC12CC3CC(CC(C3)C1)C2` yielded a half-inhibitory concentration (IC50) of 1.8 nM.
For `CCCCCCCCC(NC(=O)CCCCCCCCCCCNC(=O)NC12CC3CC(CC(C3)C1)C2)C(=O)N[C@H]1O[C@@H](CO)[C@H](O)[C@@H](O)[C@@H]1O` (stereo partly drawn), the half-maximal inhibitory concentration (IC50) in series [6] was 7.5 nM; in series [7] it was 100 nM; in series [8] it was 50 nM. In addition, the figures for the solubility in series [3] and in series [4] were 38 µg/mL (≈ 52.6 µM) and 2000 µg/mL (≈ 2770 µM), respectively.
Consider `COC(=O)CCCCCCCCCCCNC(=O)NC12CC3CC(CC(C3)C1)C2`, for which the IC50 in series [6] was 2.3 nM.
In series [6], `CCCOC(=O)CCCCCCCCCCCNC(=O)NC12CC3CC(CC(C3)C1)C2` returned an IC50 of 1 nM.
`CC(C)COC(=O)CCCCCCCCCCCNC(=O)NC12CC3CC(CC(C3)C1)C2` had an area under the curve (AUC) in the series on Mus musculus [1] of 110 ng·h/mL. For the same compound, the Activity at Liver carboxylesterase 1 worked out at 55%; at Cocaine esterase it was 33%. This compound had a concentration for half-maximal inhibition (IC50) in [6] of 1.2 nM. For the same compound, the solubility stood at 1.7 µg/mL (≈ 3.79 µM) in series [3] and 17000 µg/mL (≈ 37900 µM) in [4]. The highest concentration (Cmax) with Mus musculus [5] came to 42.9 ng/mL.
`O=C(NCCCCCCCCCCCC(=O)OCc1ccccc1)NC12CC3CC(CC(C3)C1)C2`: in series [6], the IC50 was 2 nM.
`CCC(C)OC(=O)CCCCCCCCCCCNC(=O)NC12CC3CC(CC(C3)C1)C2` (stereo not drawn) registered an AUC with Mus musculus [1] of 47 ng·h/mL. For the same compound, the t1/2 in the series with Mus musculus [2] was found to be 3.8 h. The IC50 in series [6] was 0.7 nM. The values for the solubility in series [3] and in series [4] were 5 µg/mL (≈ 11.1 µM) and 27000 µg/mL (≈ 60200 µM), respectively. Also, the Activity on Cocaine esterase is reported as 26%. The compound also returned a Cmax with Mus musculus [5] of 13.1 ng/mL.
As for `O=C(CCCCCCCCCCCNC(=O)NC12CC3CC(CC(C3)C1)C2)NCC(=O)N[C@H]1O[C@@H](CO)[C@H](O)[C@@H](O)[C@@H]1O`, the concentration for half-maximal inhibition (IC50) was 7.6 nM in [6], 220 nM in series [7] and 50 nM in series [8].
For `C=CCOC(=O)CCCCCCCCCCCNC(=O)NC12CC3CC(CC(C3)C1)C2`, half-maximal inhibition in [6] (IC50) required 1 nM.
Regarding `CS(=O)(=O)NC(=O)CCCCCCCCCCCNC(=O)NC12CC3CC(CC(C3)C1)C2`, the solubility in series [3] is 10 µg/mL (≈ 21.3 µM).
Regarding `O=C(NCCCCCCCCCCCC(=O)OC12CC3CC(CC(C3)C1)C2)NC12CC3CC(CC(C3)C1)C2`, the concentration for half-maximal inhibition (IC50) came to 1.5 nM in series [6], 230 nM in series [7] and 50 nM in series [8].
As to `CC(C)OC(=O)CCCCCCCCCCCNC(=O)NC12CC3CC(CC(C3)C1)C2`, in the series on Mus musculus [1], the exposure (AUC) stood at 84 ng·h/mL. Moreover, the Activity at Liver carboxylesterase 1 is 72%; at Cocaine esterase, 39%. In the series with Mus musculus [2], this compound gave a t1/2 of 1.9 h. This compound also registered an IC50 in series [6] of 1.1 nM. In addition, the solubility in series [3] is 7 µg/mL (≈ 16.1 µM); in [4], 12000 µg/mL (≈ 27600 µM). Moreover, the Cmax in the series on Mus musculus [5] was 29.6 ng/mL.
